Measurements gathered from unrelated publications.
Compare with care: the assays were run in different laboratories.
Target: Cyclin-dependent kinase 2 (CDK2, Homo sapiens, UniProt P24941)
Method: competition with immobilised ligand

SMILES	effect on	concentration	remaining binding [%]
Cc1cnc(Nc2ccc(C(=O)N3CCC(N4CCCC4)CC3)cc2)nc1-c1cc2ccccc2s1	binding	1 µM	35
CC(C)(C)c1ccc(-c2nc(CBr)nn2-c2cccc(O)c2)cc1	cell-free assay	10 µM	90
O=C(NCCCN1CCOCC1)c1ccc(Nc2nccc(-c3cc4ccccc4s3)n2)cc1	binding	1 µM	66
CO[C@H]1CC[C@H](CNc2ccc(S(=O)(=O)NC(=O)c3ccc(N4CCN(CC5=C(c6ccc(Cl)cc6)CC(C)(C)CC5)CC4)cc3Oc3cnc4[nH]ccc4c3)cc2[N+](=O)[O-])CC1	cell-free assay	1 µM	100
Nc1ncc2c(n1)-c1c([nH]c3ccc(C#CC4CC4)cc13)CCCC2	binding	1 µM	85
O=C(NCC1CCOCC1)c1n[nH]cc1NC(=O)c1c(F)cccc1F	binding	1 µM	49
COc1cnc(Nc2cccc(S(N)(=O)=O)c2)nc1N1CCN(c2ccccc2)CC1	binding	1 µM	98
c1cncc(-c2cccc(Nc3nccc(NC4CCCCC4)n3)c2)c1	binding	10 µM	81
Nc1cnc(N2CCc3cc(S(=O)(=O)Nc4c(F)cc(Cl)cc4F)cc(N4CCCC4=O)c32)nc1	cell-free assay	1 µM	100
O=C(c1ccc(Nc2ncc(Cl)c(-c3ccc(Cl)s3)n2)cc1)N1CCC(N2CCCC2)CC1	binding	1 µM	27
C[C@H]1CCN(c2nccc(-c3cnn4ncccc34)n2)C1	binding	1 µM	95
N#Cc1ccccc1CSc1nnc2c(n1)[nH]c1ccccc12	binding	10 µM	82
Cc1cc(C)c(-n2ccn3nc(-c4cccnc4)cc23)cc1NC(=O)c1cc(C#N)cc(S(F)(F)(F)(F)F)c1	cell-free assay	0.1 µM	99
C[C@@H]1CN(c2ccc3ncc(-c4ccc5[nH]nc(C6CC6)c5c4)n3n2)C[C@H](C)O1	binding	50 nM	100
C[C@H](c1ccc(F)cc1)N(Cc1cccc(C(=O)O)c1)C(=O)c1cnc2ccccc2c1	cell-free assay	1 µM	100
COc1ncc2cc3ccccc3nc2c1C#N	cell-free assay	5 µM	100
